Test results as given in ChEMBL document CHEMBL3414471 (J Med Chem, 2015).
Activity calls are given as the source filed them. The rule behind the calls is not given here.

Tests used:
CYP2C19 = CYP2C19 (Homo sapiens, UniProt P33261); experiment: Inhibition of human CYP2C19 using omeprazole as substrate at 10 uM; type: ADME; conditions: probe omeprazole
D(3) dopamine receptor = D(3) dopamine receptor (Homo sapiens, UniProt P35462); experiment: Binding affinity to dopamine D3 receptor (unknown origin)
[1] = target: 5-hydroxytryptamine receptor 1A (Homo sapiens, UniProt P08908); experiment: Binding affinity to 5HT1A receptor (unknown origin)
[2] = target: T1, 5-hydroxytryptamine receptor 2C (Homo sapiens) (UniProt P28335); experiment: Agonist activity at human 5-HT2C receptor expressed in HEK293 cells assessed as calcium flux by FLIPR assay relative to 5-HT; type: functional, cell-based
T1 sequence (whole entry): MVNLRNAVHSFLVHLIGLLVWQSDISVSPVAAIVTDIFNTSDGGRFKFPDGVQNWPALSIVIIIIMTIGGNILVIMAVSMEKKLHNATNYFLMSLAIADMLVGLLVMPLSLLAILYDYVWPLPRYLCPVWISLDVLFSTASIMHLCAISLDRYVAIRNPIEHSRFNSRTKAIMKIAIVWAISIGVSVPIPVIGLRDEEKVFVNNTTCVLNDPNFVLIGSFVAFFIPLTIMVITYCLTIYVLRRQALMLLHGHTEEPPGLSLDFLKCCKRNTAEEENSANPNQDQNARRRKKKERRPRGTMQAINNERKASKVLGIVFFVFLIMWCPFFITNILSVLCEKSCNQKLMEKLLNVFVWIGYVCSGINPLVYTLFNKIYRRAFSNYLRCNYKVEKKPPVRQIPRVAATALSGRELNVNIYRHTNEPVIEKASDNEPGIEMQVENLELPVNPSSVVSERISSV
In short: (§1)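 Flp-In-293 cells stably expressing human 5-HT2A, 5-HT2B or 5-HT2C-INI; grown 24–48 h in DMEM/10% dialyzed FBS, plated on poly-L-Lys at 12000 cells/well in 1% dialyzed FBS for 24 h. Loaded 1 h at 37 °C with calcium dye in HBSS, 20 mM Hepes pH 7.40, 2.5 mM probenecid.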

Homo sapiens = species: Homo sapiens; experiment: Selectivity ratio of EC50 for human 5-HT2A receptor to EC50 for human 5HT2C receptor
hERG (KCNH2) [3] = target: T2, hERG (KCNH2) (Homo sapiens, UniProt Q12809); experiment: (§2) Inhibition of human ERG channel expressed in CHO cells at […] by patch clamp method; type: cell-based; conditions: CHO cells expressing human ERG channel
T2 sequence (Q12809 whole entry): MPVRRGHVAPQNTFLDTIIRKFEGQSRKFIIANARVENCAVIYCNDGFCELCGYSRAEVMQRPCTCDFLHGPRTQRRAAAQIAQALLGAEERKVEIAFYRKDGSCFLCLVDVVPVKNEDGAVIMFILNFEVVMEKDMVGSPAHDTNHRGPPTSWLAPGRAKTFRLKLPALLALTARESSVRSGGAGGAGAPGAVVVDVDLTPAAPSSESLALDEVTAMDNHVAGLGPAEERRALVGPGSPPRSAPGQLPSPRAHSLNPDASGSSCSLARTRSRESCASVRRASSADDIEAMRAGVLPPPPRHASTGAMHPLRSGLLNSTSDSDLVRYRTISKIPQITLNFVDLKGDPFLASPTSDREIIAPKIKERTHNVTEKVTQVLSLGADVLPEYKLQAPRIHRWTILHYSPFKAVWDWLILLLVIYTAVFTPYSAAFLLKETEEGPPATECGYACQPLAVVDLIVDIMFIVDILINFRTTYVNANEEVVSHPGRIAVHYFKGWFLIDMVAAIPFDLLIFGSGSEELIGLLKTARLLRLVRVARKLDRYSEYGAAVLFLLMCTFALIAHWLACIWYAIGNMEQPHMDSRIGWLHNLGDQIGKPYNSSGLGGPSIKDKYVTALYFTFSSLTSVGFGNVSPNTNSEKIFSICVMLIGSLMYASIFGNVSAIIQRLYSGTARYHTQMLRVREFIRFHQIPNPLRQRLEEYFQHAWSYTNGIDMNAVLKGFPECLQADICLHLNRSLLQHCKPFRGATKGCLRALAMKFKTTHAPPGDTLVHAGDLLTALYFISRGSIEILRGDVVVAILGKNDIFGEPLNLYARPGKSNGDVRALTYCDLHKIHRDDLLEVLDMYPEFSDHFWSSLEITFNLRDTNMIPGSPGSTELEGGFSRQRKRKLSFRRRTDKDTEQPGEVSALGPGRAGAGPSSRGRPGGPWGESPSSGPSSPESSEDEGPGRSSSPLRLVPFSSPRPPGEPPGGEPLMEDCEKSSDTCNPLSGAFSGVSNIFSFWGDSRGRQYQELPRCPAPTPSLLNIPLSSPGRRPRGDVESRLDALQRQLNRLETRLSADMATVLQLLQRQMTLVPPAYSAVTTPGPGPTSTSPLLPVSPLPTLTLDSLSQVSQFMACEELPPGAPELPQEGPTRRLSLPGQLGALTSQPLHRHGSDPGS

hERG (KCNH2) [4] = target: T2, hERG (KCNH2); experiment: Inhibition of human ERG channel expressed in CHO cells at 3.3 uM by patch clamp method; type: cell-based; conditions: CHO cells expressing human ERG channel
In short: (§3)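 hERG current recorded in CHO cells by automated patch clamp; percent inhibition at 0.37, 1.1, 3.3, 10 and 30 µM.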

CYP2C9 = CYP2C9 (Homo sapiens, UniProt P11712); experiment: Inhibition of human CYP2C9 using diclofenac as substrate at 10 uM; type: ADME; conditions: probe diclofenac
[5] = target: Voltage-gated inwardly rectifying potassium channel KCNH2 (Homo sapiens, UniProt Q12809); experiment: Inhibition of human ERG channel expressed in CHO cells by patch clamp method; type: cell-based; conditions: human, cho
hERG (KCNH2) [6] = target: T2, hERG (KCNH2); experiment: Inhibition of human ERG channel expressed in CHO cells at 30 uM by patch clamp method; type: cell-based; conditions: CHO cells expressing human ERG channel; in short: as §3
hERG (KCNH2) [7] = target: T2, hERG (KCNH2); experiment: as §2; type: cell-based; conditions: CHO cells expressing human ERG channel; remark: listed apart in the source
Mus musculus = experiment: Antipsychotic activity in C57BL/6J mouse assessed as reduction of amphetamine-induced locomotor activity administered ip 15 mins prior to amphetamine challenge measured for 105 mins by open field test relative to vehicle-treated control; type: functional, organism-based
[8] = target: T3, 5-hydroxytryptamine receptor 2C (Homo sapiens, UniProt P28335); experiment: Agonist activity at human 5-HT2C receptor expressed in HEK293 cells assessed as calcium flux by FLIPR assay; type: functional, cell-based
T3 sequence (P28335 whole entry): T1 sequence (whole entry)

[9] = target: 5-hydroxytryptamine receptor 6 (Homo sapiens, UniProt P50406); experiment: Binding affinity to 5HT6 receptor (unknown origin)
CYP3A4 = CYP3A4 (Homo sapiens, UniProt P08684); experiment: Inhibition of human CYP3A4 using midazolam as substrate at 10 uM; type: ADME; conditions: probe midazolam
Chain of CYP3A4 (P08684 whole entry): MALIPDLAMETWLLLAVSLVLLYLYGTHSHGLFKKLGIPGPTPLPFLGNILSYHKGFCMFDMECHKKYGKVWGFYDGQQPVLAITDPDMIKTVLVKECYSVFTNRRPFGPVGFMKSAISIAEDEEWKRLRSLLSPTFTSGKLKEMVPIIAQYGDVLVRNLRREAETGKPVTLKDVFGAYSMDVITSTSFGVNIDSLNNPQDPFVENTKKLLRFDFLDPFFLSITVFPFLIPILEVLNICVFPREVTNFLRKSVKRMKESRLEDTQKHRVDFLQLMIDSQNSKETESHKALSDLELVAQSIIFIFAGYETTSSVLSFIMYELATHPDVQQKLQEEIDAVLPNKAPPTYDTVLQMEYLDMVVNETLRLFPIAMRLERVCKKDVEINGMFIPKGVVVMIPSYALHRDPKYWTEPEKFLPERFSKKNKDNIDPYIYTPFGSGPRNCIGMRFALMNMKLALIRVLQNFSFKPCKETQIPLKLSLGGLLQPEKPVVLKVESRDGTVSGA
In short: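 Human liver microsomes with test compound at 10 µM; percent inhibition determined using bupropion (2B6), dextromethorphan (2D6) or midazolam (3A/3A4) as probe substrates.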

[10] = target: Alpha-2A adrenergic receptor (Homo sapiens, UniProt P08913); experiment: Binding affinity to adrenergic alpha-2A receptor (unknown origin)
CYP2B6 = target: T4, CYP2B6 (Homo sapiens, UniProt P20813); experiment: Inhibition of human CYP2B6 using bupropion as substrate at 10 uM; type: ADME; conditions: probe bupropion
T4 sequence (P20813 whole entry): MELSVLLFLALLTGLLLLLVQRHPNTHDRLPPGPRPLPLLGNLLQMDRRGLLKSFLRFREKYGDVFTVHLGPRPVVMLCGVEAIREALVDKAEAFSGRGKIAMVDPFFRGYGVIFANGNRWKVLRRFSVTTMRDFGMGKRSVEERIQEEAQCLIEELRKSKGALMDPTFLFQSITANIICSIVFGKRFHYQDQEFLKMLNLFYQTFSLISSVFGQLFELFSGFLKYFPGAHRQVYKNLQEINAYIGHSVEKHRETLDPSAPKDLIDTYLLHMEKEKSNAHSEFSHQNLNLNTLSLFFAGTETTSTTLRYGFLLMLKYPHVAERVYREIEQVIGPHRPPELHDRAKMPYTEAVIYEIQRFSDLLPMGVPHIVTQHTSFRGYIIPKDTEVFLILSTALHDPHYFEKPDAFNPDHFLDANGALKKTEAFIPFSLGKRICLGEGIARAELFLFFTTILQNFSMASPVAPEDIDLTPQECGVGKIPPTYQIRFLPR

hERG (KCNH2) [11] = target: T2, hERG (KCNH2); experiment: Inhibition of human ERG channel expressed in CHO cells at 10 uM by patch clamp method; type: cell-based; conditions: CHO cells expressing human ERG channel; in short: as §3
[12] = target: T5, 5-hydroxytryptamine receptor 2A (Homo sapiens, UniProt P28223); experiment: Agonist activity at human 5-HT2A receptor expressed in HEK293 cells assessed as calcium flux by FLIPR assay; type: functional, cell-based
T5 sequence (P28223 whole entry): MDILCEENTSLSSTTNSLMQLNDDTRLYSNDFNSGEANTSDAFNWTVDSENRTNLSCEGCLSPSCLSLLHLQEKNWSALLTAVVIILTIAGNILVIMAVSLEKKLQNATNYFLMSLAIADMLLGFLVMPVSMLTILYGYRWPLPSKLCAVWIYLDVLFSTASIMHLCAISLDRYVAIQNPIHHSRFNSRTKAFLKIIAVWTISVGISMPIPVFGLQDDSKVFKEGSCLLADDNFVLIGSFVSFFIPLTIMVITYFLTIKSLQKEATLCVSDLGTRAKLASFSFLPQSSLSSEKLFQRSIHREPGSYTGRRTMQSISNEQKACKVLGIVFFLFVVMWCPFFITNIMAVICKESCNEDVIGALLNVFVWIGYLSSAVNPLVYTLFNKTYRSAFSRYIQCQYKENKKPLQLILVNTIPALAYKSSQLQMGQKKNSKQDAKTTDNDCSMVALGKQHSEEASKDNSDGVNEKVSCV

[13] = target: Alpha-2C adrenergic receptor (Homo sapiens, UniProt P18825); experiment: Binding affinity to adrenergic alpha-2C receptor (unknown origin)
Chain of Alpha-2C adrenergic receptor (P18825 whole entry): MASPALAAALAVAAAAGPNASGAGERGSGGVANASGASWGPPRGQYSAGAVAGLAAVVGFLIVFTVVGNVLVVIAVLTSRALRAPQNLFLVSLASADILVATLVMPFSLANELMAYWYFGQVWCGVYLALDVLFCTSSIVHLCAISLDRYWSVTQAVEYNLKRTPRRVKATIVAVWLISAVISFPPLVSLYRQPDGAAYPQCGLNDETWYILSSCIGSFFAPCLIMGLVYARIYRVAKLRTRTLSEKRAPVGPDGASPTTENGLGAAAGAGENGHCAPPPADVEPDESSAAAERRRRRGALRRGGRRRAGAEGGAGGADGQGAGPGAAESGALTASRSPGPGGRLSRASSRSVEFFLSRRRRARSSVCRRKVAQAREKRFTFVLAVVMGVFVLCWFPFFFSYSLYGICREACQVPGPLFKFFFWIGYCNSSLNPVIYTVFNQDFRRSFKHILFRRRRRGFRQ

[14] = target: 5-hydroxytryptamine receptor 2B (Homo sapiens, UniProt P41595); experiment: Agonist activity at human 5-HT2B receptor expressed in HEK293 cells assessed as calcium flux at 10 uM by FLIPR assay; type: functional, cell-based
Chain of 5-hydroxytryptamine receptor 2B (P41595 whole entry): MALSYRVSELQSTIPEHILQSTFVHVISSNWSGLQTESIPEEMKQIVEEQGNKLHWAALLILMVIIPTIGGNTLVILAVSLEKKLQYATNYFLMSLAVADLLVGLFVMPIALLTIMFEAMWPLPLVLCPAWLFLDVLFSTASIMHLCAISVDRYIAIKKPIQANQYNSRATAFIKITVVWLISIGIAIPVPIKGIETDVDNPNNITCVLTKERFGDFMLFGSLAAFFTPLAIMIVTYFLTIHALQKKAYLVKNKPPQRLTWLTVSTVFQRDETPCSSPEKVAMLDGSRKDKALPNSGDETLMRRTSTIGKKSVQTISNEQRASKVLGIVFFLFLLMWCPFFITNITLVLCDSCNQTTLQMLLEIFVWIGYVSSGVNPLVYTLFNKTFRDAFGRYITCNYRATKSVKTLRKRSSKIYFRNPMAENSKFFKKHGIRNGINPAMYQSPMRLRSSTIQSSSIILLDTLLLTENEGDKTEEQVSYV
In short: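 Flp-In-293 cells stably expressing human 5-HT2A, 5-HT2B or 5-HT2C-INI, grown in DMEM with 10% dialyzed FBS, then plated for 24 h in 1% dialyzed FBS. Cells were loaded 1 h at 37 °C with calcium dye in Hepes-buffered HBSS, pH 7.40, containing 2.5 mM probenecid. FLIPR read 10 s baseline, then 120 s after drug addition.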

CYP2D6 = CYP2D6 (Homo sapiens, UniProt P10635); experiment: Inhibition of human CYP2D6 using dextromethorphan as substrate at 10 uM; type: ADME; conditions: probe dextromethorphan
Chain of CYP2D6 (P10635 whole entry): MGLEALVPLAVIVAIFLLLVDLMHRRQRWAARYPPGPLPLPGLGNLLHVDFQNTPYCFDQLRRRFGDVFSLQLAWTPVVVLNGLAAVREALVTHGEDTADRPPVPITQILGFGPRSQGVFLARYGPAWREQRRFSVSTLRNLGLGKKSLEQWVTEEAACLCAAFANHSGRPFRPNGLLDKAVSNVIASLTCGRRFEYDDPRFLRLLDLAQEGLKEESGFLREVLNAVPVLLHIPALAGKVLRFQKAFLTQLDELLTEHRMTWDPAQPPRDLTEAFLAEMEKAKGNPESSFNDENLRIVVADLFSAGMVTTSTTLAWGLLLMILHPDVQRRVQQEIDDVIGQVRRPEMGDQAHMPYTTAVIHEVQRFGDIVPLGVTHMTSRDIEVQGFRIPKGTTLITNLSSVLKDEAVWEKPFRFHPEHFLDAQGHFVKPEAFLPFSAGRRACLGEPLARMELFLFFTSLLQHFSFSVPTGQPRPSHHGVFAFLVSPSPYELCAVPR

[15] = target: T5, 5-hydroxytryptamine receptor 2A; experiment: Agonist activity at human 5-HT2A receptor expressed in HEK293 cells assessed as calcium flux by FLIPR assay relative to 5-HT; type: functional, cell-based; in short: as §1
[16] = target: Alpha-2B adrenergic receptor (Homo sapiens, UniProt P18089); experiment: Binding affinity to adrenergic alpha-2B receptor (unknown origin)
Chain of Alpha-2B adrenergic receptor (P18089 whole entry): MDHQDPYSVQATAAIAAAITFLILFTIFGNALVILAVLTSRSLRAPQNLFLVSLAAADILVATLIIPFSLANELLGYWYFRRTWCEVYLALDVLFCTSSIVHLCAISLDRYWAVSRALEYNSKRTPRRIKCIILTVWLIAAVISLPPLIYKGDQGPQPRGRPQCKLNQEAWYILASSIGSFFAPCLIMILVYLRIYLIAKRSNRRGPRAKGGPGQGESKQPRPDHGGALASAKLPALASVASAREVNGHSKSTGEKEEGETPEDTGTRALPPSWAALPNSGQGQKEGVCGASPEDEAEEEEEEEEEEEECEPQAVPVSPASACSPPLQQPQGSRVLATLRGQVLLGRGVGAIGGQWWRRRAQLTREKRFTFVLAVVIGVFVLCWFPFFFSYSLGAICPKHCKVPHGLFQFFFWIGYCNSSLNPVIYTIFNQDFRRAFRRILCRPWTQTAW

[17] = target: 5-hydroxytryptamine receptor 7 (Homo sapiens, UniProt P34969); experiment: Binding affinity to 5HT7 receptor (unknown origin)
Chain of 5-hydroxytryptamine receptor 7 (P34969 whole entry): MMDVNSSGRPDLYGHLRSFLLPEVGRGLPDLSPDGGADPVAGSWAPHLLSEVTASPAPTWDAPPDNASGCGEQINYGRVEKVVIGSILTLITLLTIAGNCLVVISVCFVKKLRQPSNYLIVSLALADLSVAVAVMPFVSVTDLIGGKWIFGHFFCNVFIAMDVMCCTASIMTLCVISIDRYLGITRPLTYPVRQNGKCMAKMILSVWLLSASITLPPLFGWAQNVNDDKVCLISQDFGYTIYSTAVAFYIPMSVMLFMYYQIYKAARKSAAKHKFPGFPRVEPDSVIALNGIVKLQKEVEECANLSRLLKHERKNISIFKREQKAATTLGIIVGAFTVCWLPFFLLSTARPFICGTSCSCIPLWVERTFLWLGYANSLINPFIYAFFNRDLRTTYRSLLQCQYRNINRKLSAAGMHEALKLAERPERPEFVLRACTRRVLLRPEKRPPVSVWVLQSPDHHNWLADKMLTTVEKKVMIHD

[18] = Bioavailability in mouse; type: ADME, organism-based; conditions: in vivo

Chain of CYP2C19 (P33261 whole entry): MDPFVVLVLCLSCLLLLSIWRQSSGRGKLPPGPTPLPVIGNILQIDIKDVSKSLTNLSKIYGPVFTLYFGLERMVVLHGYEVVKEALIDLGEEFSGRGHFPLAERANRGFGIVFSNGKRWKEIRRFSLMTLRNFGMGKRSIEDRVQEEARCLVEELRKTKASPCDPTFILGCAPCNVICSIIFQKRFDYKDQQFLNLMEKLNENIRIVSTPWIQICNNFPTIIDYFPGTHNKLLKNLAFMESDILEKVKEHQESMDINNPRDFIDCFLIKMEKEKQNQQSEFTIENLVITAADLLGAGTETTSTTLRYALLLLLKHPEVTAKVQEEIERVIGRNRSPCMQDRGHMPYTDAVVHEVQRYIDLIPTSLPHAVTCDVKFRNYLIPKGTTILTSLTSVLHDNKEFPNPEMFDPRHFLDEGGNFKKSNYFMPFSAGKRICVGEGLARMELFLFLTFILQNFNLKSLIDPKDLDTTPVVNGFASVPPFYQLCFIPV

C=CCOc1ccc(F)cc1[C@H]1C[C@@H]1CN.Cl
inhibition at 10 µM (CYP2C19): 22% | Ki (D(3) dopamine receptor): < 1000 nM | Ki [1]: < 1000 nM | Emax [2]: 87% | Ratio EC50 (Homo sapiens): 89 | inhibition at […] (hERG (KCNH2) [3]): 8.7% | inhibition at 3.3 µM (hERG (KCNH2) [4]): 18% | inhibition at 10 µM (CYP2C9): 35% | inhibition (INH) [5]: Dose-dependent effect | inhibition at 30 µM (hERG (KCNH2) [6]): 45% | inhibition at […] (hERG (KCNH2) [7]): 6.4% | Activity (Mus musculus): Dose-dependent effect | EC50 [8]: 4.2 nM | Ki [9]: < 1000 nM | inhibition at 10 µM (CYP3A4): 15% | Ki [10]: < 1000 nM | inhibition at 10 µM (CYP2B6): 80% | inhibition at 10 µM (hERG (KCNH2) [11]): 29% | EC50 [12]: 374 nM | Ki [13]: < 1000 nM | Activity [14]: inactive | inhibition at 10 µM (CYP2D6): 43% | Emax [15]: 56% | Ki [16]: < 1000 nM | Ki [17]: < 1000 nM

NC[C@H]1C[C@@H]1c1cc(O)ccc1OCC1CC1
bioavailability [18]: 3.2%
